Assay results as given in ChEMBL document CHEMBL2331284, “Synthesis and biological evaluation of 1,3,4-thiadiazole analogues as novel AChE and BuChE inhibitors” (Eur J Med Chem, 2013).
The source made the active and inactive calls. The rule behind the calls is not given here.

target: Acetylcholinesterase (Electrophorus electricus) (UniProt O42275); test: Non-competitive inhibition of electric eel AChE using acetylcholine iodide as substrate at 0.10 to 0.14 uM by Lineweaver-Burk method; settings: not given
Sequence (O42275 24-633 limits assumed): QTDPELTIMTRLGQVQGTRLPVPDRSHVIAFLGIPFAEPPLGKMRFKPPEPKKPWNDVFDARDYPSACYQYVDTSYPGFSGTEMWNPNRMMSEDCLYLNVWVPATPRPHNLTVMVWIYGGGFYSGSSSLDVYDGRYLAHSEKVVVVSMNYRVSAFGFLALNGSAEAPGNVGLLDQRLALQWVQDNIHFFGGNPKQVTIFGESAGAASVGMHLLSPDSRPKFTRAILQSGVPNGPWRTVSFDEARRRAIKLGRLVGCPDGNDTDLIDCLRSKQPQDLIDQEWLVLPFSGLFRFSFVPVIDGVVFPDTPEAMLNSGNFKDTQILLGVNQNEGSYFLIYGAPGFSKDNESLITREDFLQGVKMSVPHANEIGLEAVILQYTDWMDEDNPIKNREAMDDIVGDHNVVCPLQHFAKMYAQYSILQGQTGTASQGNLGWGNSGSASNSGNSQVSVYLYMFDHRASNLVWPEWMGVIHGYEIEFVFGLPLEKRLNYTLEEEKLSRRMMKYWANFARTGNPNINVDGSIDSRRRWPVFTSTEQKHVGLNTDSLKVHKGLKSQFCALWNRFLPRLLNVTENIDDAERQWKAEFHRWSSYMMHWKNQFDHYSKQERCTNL

In the case of `Oc1ccc(-c2nnc(-c3ccc(C(F)(F)F)cc3)s2)c(O)c1`, the inhibition is reported as “Active”.

tested on: not listed separately; test: Selectivity ratio of IC50 for equine serum BChE to IC50 for electric eel AChE; settings: not given
Method in brief: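 Modified Ellman assay for both enzymes: electric eel AChE with ATCh, or equine serum BuChE with BTCh; DTNB; 0.1 M potassium phosphate pH 8. Compound preincubated 10 min before substrate, absorbance rise at 412 nm at 1-min intervals, 37 °C. Seven concentrations (10⁻³–10⁻⁹ M) run in triplicate. IC50 from log dose–response; ratio = IC50(BuChE)/IC50(AChE).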

First: Oc1ccc(-c2nnc(-c3cc(Cl)ccc3Cl)s2)c(O)c1
Second: Oc1ccc(-c2nnc(-c3ccc(Cl)cc3Cl)s2)c(O)c1
The Ratio IC50 of the first is lower: 0.17 for the first, greater than 3.9 for the second.

`COc1ccc(OC)c(-c2nnc(-c3ccc(O)cc3O)s2)c1` and `COc1ccc(-c2nnc(-c3ccc(O)cc3O)s2)cc1OC` cannot be ordered by Ratio IC50: 40.5 for the first, greater than 25.9 for the second.

Going from `COc1cc(-c2nnc(-c3ccc(O)cc3O)s2)cc(OC)c1OC` to `COc1cc(-c2nnc(-c3ccc(O)cc3O)s2)ccc1O`, the Ratio IC50 falls from 1150 to 5.9.

Compared with `Oc1ccc(-c2nnc(-c3ccc(O)c(O)c3)s2)c(O)c1`, `Oc1ccc(-c2nnc(-c3ccc(O)cc3O)s2)c(O)c1` is higher in Ratio IC50: 11.4 for the first, 14.2 for the second.

Going from `COc1ccc(-c2nnc(-c3ccc(O)cc3O)s2)cc1` to `COc1cccc(-c2nnc(-c3ccc(O)cc3O)s2)c1`, the Ratio IC50 falls from 44.2 to 25.5.

Compared with `COc1ccccc1-c1nnc(-c2ccc(O)cc2O)s1`, `Oc1ccc(-c2nnc(-c3ccccc3Br)s2)c(O)c1` is lower in Ratio IC50: 7.9 for the first, 4.8 for the second.

Going from `O=[N+]([O-])c1ccccc1-c1nnc(-c2ccc(O)cc2O)s1` to `Oc1ccc(-c2nnc(-c3ccccc3F)s2)c(O)c1`, the Ratio IC50 rises from 27 to greater than 467.

Compared with `Cc1cc(-c2nnc(-c3ccc(O)cc3O)s2)ccc1[N+](=O)[O-]`, `O=[N+]([O-])c1cccc(-c2nnc(-c3ccc(O)cc3O)s2)c1` is higher in Ratio IC50: 7.1 for the first, 47.9 for the second.

`Oc1ccc(-c2nnc(-c3cc(Cl)cc(Cl)c3)s2)c(O)c1` and `Cc1cccc(-c2nnc(-c3ccc(O)cc3O)s2)c1` cannot be ordered by Ratio IC50: greater than 11.1 for the first, 106 for the second.

First: Oc1ccc(-c2nnc(-c3ccc(C(F)(F)F)cc3)s2)c(O)c1
Second: Nc1cccc(-c2nnc(-c3ccc(O)cc3O)s2)c1
The Ratio IC50 of the first is higher: 294 for the first, 48.7 for the second.

Compared with `CN(C)C(=O)Oc1cccc([N+](C)(C)C)c1` [NEOSTIGMINE BROMIDE], `Oc1ccc(-c2nnc(-c3ccccc3Cl)s2)c(O)c1` is higher in Ratio IC50: 1.4 for the first, 127 for the second.

target: Cholinesterase (Equus caballus, UniProt P81908); test: Inhibition of equine serum BChE using butyrylthiocholine iodide as substrate after 10 mins by Ellman method; settings: not given
Sequence (P81908 whole entry): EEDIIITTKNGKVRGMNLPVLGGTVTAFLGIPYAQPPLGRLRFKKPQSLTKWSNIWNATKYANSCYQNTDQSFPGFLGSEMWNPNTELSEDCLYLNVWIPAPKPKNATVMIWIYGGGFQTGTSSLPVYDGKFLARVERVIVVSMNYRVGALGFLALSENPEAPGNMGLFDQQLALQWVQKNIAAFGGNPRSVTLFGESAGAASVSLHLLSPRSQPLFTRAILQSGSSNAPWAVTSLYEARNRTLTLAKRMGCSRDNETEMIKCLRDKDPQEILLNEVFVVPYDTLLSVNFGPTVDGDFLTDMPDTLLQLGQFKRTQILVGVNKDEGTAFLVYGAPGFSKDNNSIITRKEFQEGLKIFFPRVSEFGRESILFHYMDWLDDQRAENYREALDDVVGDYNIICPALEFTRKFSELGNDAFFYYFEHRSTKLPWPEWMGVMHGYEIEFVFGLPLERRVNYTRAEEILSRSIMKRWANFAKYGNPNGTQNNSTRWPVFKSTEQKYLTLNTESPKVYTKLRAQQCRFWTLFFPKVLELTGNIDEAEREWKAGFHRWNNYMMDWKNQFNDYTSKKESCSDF

First: Oc1ccc(-c2nnc(-c3cc(Cl)ccc3Cl)s2)c(O)c1
Second: Oc1ccc(-c2nnc(-c3ccc(Cl)cc3Cl)s2)c(O)c1
The IC50 of the first is lower: 19.1 µM for the first, greater than 500 µM for the second. The first is the more potent here.

First: COc1ccc(OC)c(-c2nnc(-c3ccc(O)cc3O)s2)c1
Second: COc1ccc(-c2nnc(-c3ccc(O)cc3O)s2)cc1OC
The IC50 of the first is lower: 63.3 µM for the first, greater than 500 µM for the second. The first is the more potent here.

Compared with `COc1cc(-c2nnc(-c3ccc(O)cc3O)s2)cc(OC)c1OC`, `COc1cc(-c2nnc(-c3ccc(O)cc3O)s2)ccc1O` is 1.8-fold lower in IC50: 196 µM for the first, 112 µM for the second.

First: Oc1ccc(-c2nnc(-c3ccc(O)c(O)c3)s2)c(O)c1
Second: Oc1ccc(-c2nnc(-c3ccc(O)cc3O)s2)c(O)c1
The IC50 of the first is 12-fold lower: 2.16 µM for the first, 26.7 µM for the second. The first is the more potent here.

Going from `COc1ccc(-c2nnc(-c3ccc(O)cc3O)s2)cc1` to `COc1cccc(-c2nnc(-c3ccc(O)cc3O)s2)c1`, the IC50 falls from 96.3 µM to 27.3 µM (3.5-fold). The second is the more potent here.

Compared with `COc1ccccc1-c1nnc(-c2ccc(O)cc2O)s1`, `Oc1ccc(-c2nnc(-c3ccccc3Br)s2)c(O)c1` is 730-fold lower in IC50: 212 µM for the first, 0.29 µM for the second. The second is the more potent here.

First: O=[N+]([O-])c1ccccc1-c1nnc(-c2ccc(O)cc2O)s1
Second: Oc1ccc(-c2nnc(-c3ccccc3F)s2)c(O)c1
The IC50 of the first is lower: 57.3 µM for the first, greater than 500 µM for the second. The first is the more potent here.

Going from `Cc1cc(-c2nnc(-c3ccc(O)cc3O)s2)ccc1[N+](=O)[O-]` to `O=[N+]([O-])c1cccc(-c2nnc(-c3ccc(O)cc3O)s2)c1`, the IC50 falls from 148 µM to 32.1 µM (4.6-fold). The second is the more potent here.

Going from `Oc1ccc(-c2nnc(-c3cc(Cl)cc(Cl)c3)s2)c(O)c1` to `Cc1cccc(-c2nnc(-c3ccc(O)cc3O)s2)c1`, the IC50 falls from greater than 500 µM to 17 µM. The second is the more potent here.

First: Oc1ccc(-c2nnc(-c3ccc(C(F)(F)F)cc3)s2)c(O)c1
Second: Nc1cccc(-c2nnc(-c3ccc(O)cc3O)s2)c1
The IC50 of the first is 3.2-fold lower: 26.5 µM for the first, 84.3 µM for the second.

Going from `CN(C)C(=O)Oc1cccc([N+](C)(C)C)c1` [NEOSTIGMINE BROMIDE] to `Oc1ccc(-c2nnc(-c3ccccc3Cl)s2)c(O)c1`, the IC50 rises from 0.07 µM to 196 µM (2800-fold). The first is the more potent here.

target: Acetylcholinesterase (Electrophorus electricus, UniProt O42275); test: Inhibition of electric eel AChE using […] as substrate after 10 mins by Ellman method; settings: not given
Sequence (O42275 whole entry): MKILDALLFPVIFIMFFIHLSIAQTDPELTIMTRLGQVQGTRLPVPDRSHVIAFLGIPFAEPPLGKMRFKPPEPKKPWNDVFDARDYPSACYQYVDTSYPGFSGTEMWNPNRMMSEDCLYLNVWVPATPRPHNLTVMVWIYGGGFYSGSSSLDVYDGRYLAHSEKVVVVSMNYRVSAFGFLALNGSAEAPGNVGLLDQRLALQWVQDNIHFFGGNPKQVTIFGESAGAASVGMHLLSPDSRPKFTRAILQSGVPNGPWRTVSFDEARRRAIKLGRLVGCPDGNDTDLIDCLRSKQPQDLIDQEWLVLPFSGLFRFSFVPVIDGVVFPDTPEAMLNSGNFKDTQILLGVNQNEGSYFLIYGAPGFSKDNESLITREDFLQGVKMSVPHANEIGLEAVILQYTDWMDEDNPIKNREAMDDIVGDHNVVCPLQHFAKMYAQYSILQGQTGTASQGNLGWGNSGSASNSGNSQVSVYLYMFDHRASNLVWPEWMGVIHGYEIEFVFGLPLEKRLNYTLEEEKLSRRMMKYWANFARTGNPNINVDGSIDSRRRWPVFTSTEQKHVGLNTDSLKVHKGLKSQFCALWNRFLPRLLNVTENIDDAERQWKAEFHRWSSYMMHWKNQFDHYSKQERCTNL

`Oc1ccc(-c2nnc(-c3cc(Cl)ccc3Cl)s2)c(O)c1` and `Oc1ccc(-c2nnc(-c3ccc(Cl)cc3Cl)s2)c(O)c1` are within 1.5-fold of each other in IC50: 112000 nM for the first, 128000 nM for the second.

Going from `COc1ccc(OC)c(-c2nnc(-c3ccc(O)cc3O)s2)c1` to `COc1ccc(-c2nnc(-c3ccc(O)cc3O)s2)cc1OC`, the IC50 rises from 1560 nM to 19300 nM (12-fold). The first is the more potent here.

Going from `COc1cc(-c2nnc(-c3ccc(O)cc3O)s2)cc(OC)c1OC` to `COc1cc(-c2nnc(-c3ccc(O)cc3O)s2)ccc1O`, the IC50 rises from 170 nM to 19200 nM (110-fold). The first is the more potent here.

Going from `Oc1ccc(-c2nnc(-c3ccc(O)c(O)c3)s2)c(O)c1` to `Oc1ccc(-c2nnc(-c3ccc(O)cc3O)s2)c(O)c1`, the IC50 rises from 190 nM to 1890 nM (9.9-fold). The first is the more potent here.

`COc1ccc(-c2nnc(-c3ccc(O)cc3O)s2)cc1` and `COc1cccc(-c2nnc(-c3ccc(O)cc3O)s2)c1` are within 1.5-fold of each other in IC50: 2180 nM for the first, 1870 nM for the second.

Going from `COc1ccccc1-c1nnc(-c2ccc(O)cc2O)s1` to `Oc1ccc(-c2nnc(-c3ccccc3Br)s2)c(O)c1`, the IC50 falls from 26700 nM to 60 nM (440-fold).

Compared with `O=[N+]([O-])c1ccccc1-c1nnc(-c2ccc(O)cc2O)s1`, `Oc1ccc(-c2nnc(-c3ccccc3F)s2)c(O)c1` is 2-fold lower in IC50: 2120 nM for the first, 1070 nM for the second.

Compared with `Cc1cc(-c2nnc(-c3ccc(O)cc3O)s2)ccc1[N+](=O)[O-]`, `O=[N+]([O-])c1cccc(-c2nnc(-c3ccc(O)cc3O)s2)c1` is 31-fold lower in IC50: 20900 nM for the first, 670 nM for the second. The second is the more potent here.

First: Oc1ccc(-c2nnc(-c3cc(Cl)cc(Cl)c3)s2)c(O)c1
Second: Cc1cccc(-c2nnc(-c3ccc(O)cc3O)s2)c1
The IC50 of the first is 280-fold higher: 45300 nM for the first, 160 nM for the second.

Going from `Oc1ccc(-c2nnc(-c3ccc(C(F)(F)F)cc3)s2)c(O)c1` to `Nc1cccc(-c2nnc(-c3ccc(O)cc3O)s2)c1`, the IC50 rises from 90 nM to 1730 nM (19-fold). The first is the more potent here.

Going from `CN(C)C(=O)Oc1cccc([N+](C)(C)C)c1` [NEOSTIGMINE BROMIDE] to `Oc1ccc(-c2nnc(-c3ccccc3Cl)s2)c(O)c1`, the IC50 rises from 50 nM to 1550 nM (31-fold).

target: Acetylcholinesterase (Electrophorus electricus) (UniProt O42275); settings: at 0.12 to 0.17 µM

For `Cc1cccc(-c2nnc(-c3ccc(O)cc3O)s2)c1`, the inhibition was “Active”.
